In ChEMBL document CHEMBL1143850, “Direct inactivation of human immunodeficiency virus type 1 by a novel small-molecule entry inhibitor, DCM205” (Antimicrob Agents Chemother, 2007):
pEC50, pIC50: −log10 of the molar value. Activity calls are given as the source filed them. The rule behind the calls is not given here.

Columns and labels:
[1] = test system: Human immunodeficiency virus 1; assay: Antiviral activity against C clade R5 tropic HIV1 98TZ013 in HeLa H1-JC.37 cells by focal infectivity assay; format: functional, organism-based; settings: Human immunodeficiency virus 1, 98TZ013, HeLa
How it was run: (§1)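 HeLa H1-JC.37 cells were seeded at 4.5 x 10^3/well and grown overnight at 37°C. Drug was added in DMEM/0.1% FBS for 1 h. Cells then adsorbed 20–60 FFU of virus with drug for 1–2 h. FBS was raised to 10% with drug held constant, then cells were incubated 4 days. Foci were immunostained and counted as % of no-drug control. EC50 came from a regression line; ≥5 wells, ≥3 experiments.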

[2] = test system: Human immunodeficiency virus 1; assay: Antiviral activity against HIV1 NL43 in HeLa H1-JC.37 cells pretreated for 2 hrs before viral challenge by FIA; format: functional, organism-based
How it was run: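 HeLa H1-JC.37 cells (4.5 x 10^3/well, seeded overnight) were exposed to drug in DMEM/0.1% FBS for 2 h, then washed twice. They were infected with 20–60 FFU NL4-3 for 2 h. Volume was brought to 200 µl at 10% FBS and cells were incubated 4 days at 37°C. Readout was focus counting. A control arm added drug together with virus.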

[3] = test system: Human immunodeficiency virus 1; assay: Binding affinity to HIV1 ogp140 by SPR competition study in presence of gp41 MAb F240
How it was run: (§2)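 SPR was run at 25°C in HBS-P (pH 7.4). MAbs (10 µg/ml) were captured on immobilized goat anti-human Ig. 50 nM oligomeric gp140 was preincubated 30 min with 0, 1, 5 or 10 µM drug, then injected 1 min at 20 µl/min with 2 min dissociation. Surfaces were regenerated with 146 mM H3PO4. Responses were double-referenced and normalized to MAb capture level.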

[4] = test system: Human immunodeficiency virus 1; assay: Antiviral activity against B clade X4 R5 tropic HIV1 89.6 in HeLa H1-JC.37 cells by focal infectivity assay; format: functional, organism-based; settings: Human immunodeficiency virus 1, 89.6, HeLa; how it was run: as §1
[5] = test system: Human immunodeficiency virus 1; assay: Antiviral activity against HIV1 NL43 in HeLa H1-JC.37 cells after 2 hrs by p24 antigen capture ELISA; format: functional, organism-based
How it was run: (§3)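 NL4-3 was preincubated with drug for 2 h at 37°C and diluted 400-fold in medium with 0.1% FBS. It was added to CEMx174 (5 x 10^4/well), PHA-stimulated PBMCs (1 x 10^4/well) or HeLa H1-JC.37 cells (4.5 x 10^4/well) for 2 h. Cells were washed twice by centrifugation, resuspended in 10% FBS, and cultured 4 days at 37°C. Supernatant p24 was measured by antigen-capture ELISA.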

[6] = test system: Human immunodeficiency virus 1; assay: Antiviral activity against C clade R5 tropic HIV1 97ZA009 in HeLa H1-JC.37 cells by focal infectivity assay; format: functional, organism-based; settings: Human immunodeficiency virus 1, 97ZA009, HeLa; how it was run: as §1
[7] = test system: Human immunodeficiency virus 1; assay: Binding affinity to HIV1 ogp140 at by SPR competition study in presence of gp120 MAb b12
[8] = test system: Human immunodeficiency virus 1; assay: Antiviral activity against B clade R5 tropic HIV1 SF162 in HeLa H1-JC.37 cells by focal infectivity assay; format: functional, organism-based; settings: Human immunodeficiency virus 1, SF162, HeLa; how it was run: as §1
[9] = test system: Human immunodeficiency virus 1; assay: Antiviral activity against E clade R5 tropic HIV1 93TH078 in HeLa H1-JC.37 cells by focal infectivity assay; format: functional, organism-based; settings: Human immunodeficiency virus 1, 93TH078, HeLa; how it was run: as §1
[10] = test system: Human immunodeficiency virus 1; assay: Antiviral activity against B clade X4 tropic HIV1 HXBc2 in HeLa H1-JC.37 cells by focal infectivity assay; format: functional, organism-based; settings: Human immunodeficiency virus 1, HXBc2, HeLa; how it was run: as §1
[11] = test system: Simian immunodeficiency virus; assay: Antiviral activity against R5 tropic SIV mac239 in HeLa H1-JC.37 cells by focal infectivity assay; format: functional, organism-based; how it was run: as §1
[12] = test system: Human immunodeficiency virus 1; assay: Binding affinity to HIV1 ogp140 by SPR competition study in presence of gp41 MAb 5F3; how it was run: as §2
[13] = test system: Human immunodeficiency virus 1; assay: Antiviral activity against HIV1 NL43 in HeLa H1-JC.37 cells after 2 hrs by focal infectivity assay; format: functional, organism-based
How it was run: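 NL4-3 stock (10^5 FFU/ml) was preincubated with drug (0–30 µM) for 2 h at 37°C, then diluted 400-fold in DMEM/0.1% FBS so drug fell below inhibitory levels. The mixture was added to HeLa H1-JC.37 cells for 2 h adsorption. FBS was raised to 10% and cells were incubated 4 days. Focus immunostaining followed, with five replicate wells per concentration.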

[14] = test system: Human immunodeficiency virus 1; assay: Antiviral activity against HIV1 NL43 in PBMCs after 2 hrs by p24 antigen capture ELISA; format: functional, organism-based; how it was run: as §3
[15] = Cytotoxicity against human HeLa H1-JC.37 cells; format: cell-based
[16] = test system: Human immunodeficiency virus 1; assay: Antiviral activity against B clade R5 tropic HIV1 92TH014 in HeLa H1-JC.37 cells by focal infectivity assay; format: functional, organism-based; settings: Human immunodeficiency virus 1, 92TH014, HeLa; in the assay text read “dual tropic” for “R5 tropic”; how it was run: as §1
[17] = test system: Human immunodeficiency virus 1; assay: Antiviral activity against B clade R5 tropic HIV1 BaL in HeLa H1-JC.37 cells by focal infectivity assay; format: functional, organism-based; settings: Human immunodeficiency virus 1, BaL; how it was run: as §1
[18] = test system: Human immunodeficiency virus 1; assay: Antiviral activity against A clade R5 tropic HIV1 92RW016 in HeLa H1-JC.37 cells by focal infectivity assay; format: functional, organism-based; settings: Human immunodeficiency virus 1, 92RW016, HeLa; how it was run: as §1
[19] = test system: Human immunodeficiency virus 1; assay: Antiviral activity against B clade X4 R5 tropic HIV1 92HT593 in HeLa H1-JC.37 cells by focal infectivity assay; format: functional, organism-based; settings: Human immunodeficiency virus 1, 92HT593, HeLa; how it was run: as §1
[20] = test system: Human immunodeficiency virus 1; assay: Antiviral activity against B clade X4 tropic HIV1 NL43 in HeLa H1-JC.37 cells by focal infectivity assay; format: functional, organism-based; settings: Human immunodeficiency virus 1, NL43, HeLa; how it was run: as §1
[21] = test system: Human immunodeficiency virus 1; assay: Antiviral activity against HIV1 NL43 in CEMx174 cells after 2 hrs by p24 antigen capture ELISA; format: functional, organism-based; how it was run: as §3

With `O=S(=O)(/C=C/c1cc(O)c(O)c(O)c1)CS(=O)(=O)/C=C/c1cc(O)c(O)c(O)c1` the pEC50 [1] was 6.72, the Activity [2] was “inactive” and the Activity [3] was “Active”. For the same compound, the pEC50 [4] was 6.39, the Activity [5] was “Active” and the pEC50 [6] was 5.64. The Activity [7] was “Active”, the pEC50 [8] was 6.40 and the pEC50 [9] was 6.30. The pEC50 [10] was 6.28, the pEC50 [11] was 5.92 and the Activity [12] was “Active”. The Activity [13] was “Active”, the Activity [14] was “Active” and the pIC50 [15] was 3.77. The pEC50 [16] was 6.72, the pEC50 [17] was 6.07 and the pEC50 [18] was 6.15. The pEC50 [19] was 6.47, the pEC50 [20] was 6.48 and the Activity [21] was “Active”.
